Columns and labels:
[1] = tested on: SK-MEL-2; assay: Anticancer activity against human SK-MEL-2 cells assessed as cell growth promotion at 10^-5 M after 48 hrs by SRB assay relative to control; type: functional
[2] = tested on: HOP-62; assay: Anticancer activity against human HOP62 cells assessed as cell growth promotion at 10^-5 M after 48 hrs by SRB assay relative to control; type: functional
[3] = tested on: ACHN; assay: Cytotoxicity against human ACHN cells after 48 hrs by SRB assay; type: cell-based
Method in brief: (§1)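 NCI-60 five-dose screen in RPMI 1640 with 5% FBS and 2 mM L-glutamine; 5000–40,000 cells/well, 24 h pre-incubation. DMSO stocks diluted to 0.01, 0.1, 1, 10 and 100 μM final; 48 h at 37 °C, 5% CO2. Fixed with TCA (10% final adherent, 16% suspension), stained with 0.4% SRB, A515. GI50, TGI and LC50 taken from time-zero, control and test absorbances.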

[4] = tested on: NCI/ADR-RES; assay: Anticancer activity against human NCI/ADR-RES cells assessed as cell growth promotion at 10^-5 M after 48 hrs by SRB assay relative to control; type: functional
[5] = tested on: MDA-MB-468; assay: Growth inhibition of human MDA-MB-468 cells after 48 hrs by SRB assay; type: functional; settings: MDA-MB-468, 48 h
Method in brief: (§2)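 NCI 60-panel five-dose assay at 0.01, 0.1, 1, 10 and 100 μM. Cells in RPMI 1640 with 5% FBS and 2 mM L-glutamine, preincubated 24 h, with time-zero plates TCA-fixed. Drug exposure 48 h at 37 °C. Read by SRB staining at 515 nm. GI50 is the concentration where [(Ti−Tz)/(C−Tz)]×100 = 50, taken from log concentration versus % growth curves.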

[6] = tested on: HT-29; assay: Cytotoxicity against human HT-29 cells after 48 hrs by SRB assay; type: cell-based; settings: ht-29, 48 h; method in brief: as §1
[7] = tested on: SR; assay: Anticancer activity against human SR cells assessed as cell growth promotion at 10^-5 M after 48 hrs by SRB assay relative to control; type: functional
[8] = tested on: MDA-MB-468; assay: Cytotoxicity against human MDA-MB-468 cells after 48 hrs by SRB assay; type: cell-based; settings: mda-mb-468, 48 h; method in brief: as §1
[9] = tested on: COLO 205; assay: Anticancer activity against human COLO205 cells assessed as cell growth promotion at 10^-5 M after 48 hrs by SRB assay relative to control; type: functional
[10] = tested on: A498; assay: Cytotoxicity against human A498 cells after 48 hrs by SRB assay; type: cell-based; settings: a498, 48 h; method in brief: as §1
[11] = tested on: UACC-257; assay: Anticancer activity against human UACC257 cells assessed as cell growth promotion at 10^-5 M after 48 hrs by SRB assay relative to control; type: functional
[12] = tested on: 786-0; assay: Anticancer activity against human 786-0 cells assessed as cell growth promotion at 10^-5 M after 48 hrs by SRB assay relative to control; type: functional
[13] = tested on: UACC-62; assay: Anticancer activity against human UACC62 cells assessed as cell growth promotion at 10^-5 M after 48 hrs by SRB assay relative to control; type: functional
[14] = tested on: K562; assay: Cytotoxicity against human K562 cells after 48 hrs by SRB assay; type: cell-based; settings: k562, 48 h; method in brief: as §1
[15] = Anticancer activity against human […] cells assessed as cell growth promotion at 10^-5 M after 48 hrs by SRB assay relative to control; type: functional
[16] = tested on: U-251; assay: Anticancer activity against human U251 cells assessed as cell growth promotion at 10^-5 M after 48 hrs by SRB assay relative to control; type: functional
[17] = tested on: NCI-H226; assay: Anticancer activity against human NCI-H226 cells assessed as cell growth promotion at 10^-5 M after 48 hrs by SRB assay relative to control; type: functional
[18] = tested on: SNB-75; assay: Anticancer activity against human SNB75 cells assessed as cell growth promotion at 10^-5 M after 48 hrs by SRB assay relative to control; type: functional
[19] = tested on: NCI-H522; assay: Anticancer activity against human NCI-H522 cells assessed as cell growth promotion at 10^-5 M after 48 hrs by SRB assay relative to control; type: functional
[20] = tested on: PC-3; assay: Anticancer activity against human PC3 cells assessed as cell growth promotion at 10^-5 M after 48 hrs by SRB assay relative to control; type: functional
[21] = tested on: OVCAR-8; assay: Growth inhibition of human OVCAR8 cells after 48 hrs by SRB assay; type: functional; settings: OVCAR-8, 48 h; method in brief: as §2
[22] = tested on: U-251; assay: Cytotoxicity against human U251 cells after 48 hrs by SRB assay; type: cell-based; settings: u-251, 48 h
Method in brief: (§3)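 NCI-60 five-dose screen. Cells grown in RPMI 1640 with 5% FBS and 2 mM L-glutamine and pre-incubated 24 h; a time-zero plate is TCA-fixed. Drug added at 0.01, 0.1, 1, 10 and 100 µM (DMSO stock) for 48 h at 37 °C, 5% CO2. Fixed with cold TCA (10% final for adherent, 16% for suspension cells), stained with 0.4% SRB, A515. GI50, TGI and LC50 taken from dose-response curves.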

[23] = tested on: HCT-15; assay: Anticancer activity against human HCT15 cells assessed as cell growth promotion at 10^-5 M after 48 hrs by SRB assay relative to control; type: functional
[24] = tested on: SF-268; assay: Growth inhibition of human SF268 cells after 48 hrs by SRB assay; type: functional; settings: SF-268, 48 h; method in brief: as §2
[25] = tested on: BT-549; assay: Anticancer activity against human BT549 cells assessed as cell growth promotion at 10^-5 M after 48 hrs by SRB assay relative to control; type: functional
[26] = tested on: Malme-3M; assay: Growth inhibition of human MALME-3M cells after 48 hrs by SRB assay; type: functional; method in brief: as §2
[27] = tested on: LOX IMVI; assay: Cytotoxicity against human LOXIMVI cells after 48 hrs by SRB assay; type: cell-based; method in brief: as §1
[28] = tested on: EKVX; assay: Growth inhibition of human EKVX cells after 48 hrs by SRB assay; type: functional; method in brief: as §2
[29] = tested on: ACHN; assay: Growth inhibition of human ACHN cells after 48 hrs by SRB assay; type: functional; method in brief: as §2
[30] = tested on: SK-MEL-5; assay: Cytotoxicity against human SK-MEL-5 cells after 48 hrs by SRB assay; type: cell-based; settings: sk-mel-5, 48 h; method in brief: as §1
[31] = tested on: OVCAR-8; assay: Anticancer activity against human OVCAR8 cells assessed as cell growth promotion at 10^-5 M after 48 hrs by SRB assay relative to control; type: functional
[32] = tested on: A549; assay: Anticancer activity against human A549 cells assessed as cell growth promotion at 10^-5 M after 48 hrs by SRB assay relative to control; type: functional
[33] = tested on: OVCAR-4; assay: Anticancer activity against human OVCAR4 cells assessed as cell growth promotion at 10^-5 M after 48 hrs by SRB assay relative to control; type: functional
[34] = tested on: SW-620; assay: Anticancer activity against human SW620 cells assessed as cell growth promotion at 10^-5 M after 48 hrs by SRB assay relative to control; type: functional
[35] = tested on: NCI-H322M; assay: Anticancer activity against human NCI-H322M cells assessed as cell growth promotion at 10^-5 M after 48 hrs by SRB assay relative to control; type: functional
[36] = tested on: SNB-75; assay: Cytotoxicity against human SNB75 cells after 48 hrs by SRB assay; type: cell-based; settings: snb-75, 48 h; method in brief: as §3

For `O=c1c2ccccc2nc(-c2ccco2)n1/N=C/c1ccccc1Cl`, the Activity [1] was 67.89%, the Activity [2] was -34.84% and the LC50 [3] was > 100 µM. For the same molecule, the Activity [4] was 12.24%, the GI50 [5] was 9.96 µM and the TGI [5] was > 100 µM. The LC50 [6] was > 100 µM, the Activity [7] was 94.12% and the LC50 [8] was > 100 µM. For the same molecule, the Activity [9] was 32.76%, the LC50 [10] was > 100 µM and the Activity [11] was 82.72%. The Activity [12] was 26.39%, the Activity [13] was 62.82% and the LC50 [14] was > 100 µM. The Activity [15] was 92.65%, the Activity [16] was 37.22% and the Activity [17] was 53.52%. It also gave an Activity [18] of 32.38%, an Activity [19] of 10.38% and an Activity [20] of 78.23%. For the same molecule, the GI50 [21] was 3.98 µM, the TGI [21] was 25.8 µM and the LC50 [22] was > 100 µM. For the same molecule, the Activity [23] was 62.36%, the GI50 [24] was 6.84 µM and the TGI [24] was > 100 µM. For the same molecule, the Activity [25] was 13.63%, the GI50 [26] was 7.23 µM and the TGI [26] was > 100 µM. The LC50 [27] was > 100 µM, the GI50 [28] was 7.23 µM and the TGI [28] was > 100 µM. For the same molecule, the GI50 [29] was 3.12 µM, the TGI [29] was > 100 µM and the LC50 [30] was > 100 µM. For the same molecule, the Activity [31] was 26.87%, the Activity [32] was 38.12% and the Activity [33] was 4.38%. The Activity [34] was 34.38%, the Activity [35] was 36.23% and the LC50 [36] was > 100 µM.

In the case of `O=C(Nc1ccccc1C(=O)Nc1ccc(/C=C/c2ccc(O)cc2)cc1)c1ccccc1`, the Activity [1] is reported as 99.47%, the Activity [2] is reported as 95.55% and the Activity [4] is reported as 71.73%. For the same molecule, the Activity [7] was 94.97%, the Activity [9] was 101% and the Activity [11] was 94.49%. The Activity [12] was 81.43%, the Activity [13] was 40.16% and the Activity [15] was 53.22%. It also gave an Activity [16] of 103%, an Activity [17] of 79.29% and an Activity [18] of 99.47%. The Activity [19] was 69.87%, the Activity [20] was 61.81% and the Activity [23] was 57.75%. The Activity [25] was 65.95%, the Activity [31] was 86.46% and the Activity [32] was 75.71%. For the same molecule, the Activity [33] was 82.05%, the Activity [34] was 101% and the Activity [35] was 71.88%.

In the case of `O=C(Nc1ccccc1C(=O)Nc1ccc(/C=C/c2ccc(Cl)cc2)cc1)c1ccccc1`, the Activity [1] is reported as 90.64%, the Activity [2] is reported as 105% and the Activity [4] is reported as 95.06%. For the same molecule, the Activity [7] was 81.19%, the Activity [9] was 124% and the Activity [11] was 94.73%. For the same molecule, the Activity [12] was 75.14%, the Activity [13] was 79.67% and the Activity [15] was 56.24%. It also gave an Activity [16] of 60.68%, an Activity [17] of 85.77% and an Activity [18] of 84.55%. For the same molecule, the Activity [19] was 70.95%, the Activity [20] was 65.2% and the Activity [23] was 65.81%. It also gave an Activity [25] of 76.41%, an Activity [31] of 88.85% and an Activity [32] of 70.02%. It also gave an Activity [33] of 85.63%, an Activity [34] of 99.16% and an Activity [35] of 89.27%.
